Legend:
[1] = target: P-glycoprotein (ABCB1) (Homo sapiens, UniProt P08183); experiment: Inhibition of P-glycoprotein in human doxorubicin-resistant K562 cells assessed as maximal increase of pirarubicin accumulation by spectrofluorometric analysis relative to control; assay type: cell-based; settings: probe pirarubicin
[2] = target: ATP-dependent translocase ABCB1 (Homo sapiens, UniProt P08183); experiment: Inhibition of P-glycoprotein in human doxorubicin-resistant K562 cells assessed as half maximal increase of pirarubicin accumulation by spectrofluorometric analysis; assay type: cell-based
[3] = tested on: K562; experiment: Cytotoxicity against human K562 cells at 1 uM after 72 hrs by MTT assay; assay type: cell-based; settings: k562, 72 h
How it was run: (§1)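 Intrinsic cytotoxicity of compound alone (no doxorubicin) tested at 1.0 µM on K562 and K562/DOX cells. Cells in exponential growth (3-5 × 10^5 cells/mL) seeded at 3000 cells/well and incubated 72 h at 37 °C, 5% CO2. MTT added for a further 3 h, formazan dissolved in DMSO, absorbance read at 540 nm. Quadruplicate cultures.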

[4] = tested on: K562; experiment: Cytotoxicity against human doxorubicin-resistant K562 cells at 1 uM after 72 hrs by MTT assay; assay type: cell-based; settings: k562, 72 h; how it was run: as §1
[5] = tested on: K562; experiment: Reversal fold, ratio of doxorubicin IC50 for doxorubicin-resistant human K562 cells in absence of compound to doxorubicin IC50 for doxorubicin-resistant human K562 cells in presence of 1 uM of compound; assay type: functional
How it was run: (§2)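 K562/DOX cells seeded at 3000 cells/well and exposed to doxorubicin (0.001-10 µM) with or without modulator (0.1 or 1.0 µM; DMSO stocks diluted in complete medium) for 72 h at 37 °C, 5% CO2. Viability read by MTT (3 h, DMSO solubilization, 540 nm). Doxorubicin IC50 taken from plotted curves. RF = IC50 without modulator / IC50 with modulator. Quadruplicate cultures.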

[6] = tested on: K562; experiment: Reversal fold, ratio of doxorubicin IC50 for doxorubicin-resistant human K562 cells in absence of compound to doxorubicin IC50 for doxorubicin-resistant human K562 cells in presence of 0.1 uM of compound; assay type: functional; how it was run: as §2

P-glycoprotein (ABCB1), sequence (P08183 whole entry): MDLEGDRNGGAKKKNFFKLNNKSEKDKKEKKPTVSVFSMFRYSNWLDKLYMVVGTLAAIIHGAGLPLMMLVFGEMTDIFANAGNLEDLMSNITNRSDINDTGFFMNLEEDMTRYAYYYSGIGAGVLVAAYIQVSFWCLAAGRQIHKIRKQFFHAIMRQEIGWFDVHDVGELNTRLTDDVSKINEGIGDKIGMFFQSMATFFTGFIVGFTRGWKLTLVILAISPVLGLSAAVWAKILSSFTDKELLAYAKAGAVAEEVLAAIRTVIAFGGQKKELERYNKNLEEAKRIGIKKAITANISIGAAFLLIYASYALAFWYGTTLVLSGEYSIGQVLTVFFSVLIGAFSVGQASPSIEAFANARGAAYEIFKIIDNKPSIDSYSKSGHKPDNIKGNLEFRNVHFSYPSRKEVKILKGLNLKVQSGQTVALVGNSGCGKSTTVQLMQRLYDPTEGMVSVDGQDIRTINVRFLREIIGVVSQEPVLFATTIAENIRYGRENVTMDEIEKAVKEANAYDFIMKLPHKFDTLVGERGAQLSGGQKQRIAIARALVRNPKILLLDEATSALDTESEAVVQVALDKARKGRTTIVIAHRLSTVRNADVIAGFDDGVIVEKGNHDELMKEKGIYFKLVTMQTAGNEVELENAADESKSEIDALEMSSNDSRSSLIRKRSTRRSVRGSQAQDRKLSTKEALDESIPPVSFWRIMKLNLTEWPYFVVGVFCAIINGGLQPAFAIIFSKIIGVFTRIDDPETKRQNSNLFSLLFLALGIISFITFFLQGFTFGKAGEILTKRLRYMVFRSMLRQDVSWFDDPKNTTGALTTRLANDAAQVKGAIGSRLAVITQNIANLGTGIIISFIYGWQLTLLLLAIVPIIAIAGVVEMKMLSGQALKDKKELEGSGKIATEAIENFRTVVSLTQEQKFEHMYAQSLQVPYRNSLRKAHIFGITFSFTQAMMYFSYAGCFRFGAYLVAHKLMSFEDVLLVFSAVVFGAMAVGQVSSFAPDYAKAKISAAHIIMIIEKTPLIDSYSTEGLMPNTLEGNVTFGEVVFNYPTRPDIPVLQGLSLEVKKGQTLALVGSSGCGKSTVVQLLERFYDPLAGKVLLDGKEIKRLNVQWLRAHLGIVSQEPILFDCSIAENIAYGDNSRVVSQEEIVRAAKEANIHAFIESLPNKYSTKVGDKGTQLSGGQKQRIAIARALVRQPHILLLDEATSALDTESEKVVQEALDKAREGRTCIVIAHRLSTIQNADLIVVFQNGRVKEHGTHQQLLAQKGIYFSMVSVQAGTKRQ
ATP-dependent translocase ABCB1, sequence (P08183 whole entry): as above

Row | Compound | Emax [1] | IC50 [2] | Activity [3] | Activity [4] | Ratio IC50 [5] | Ratio IC50 [6]
1 | COc1ccc(C(C#N)(CCCNCc2c3ccccc3cc3ccccc23)C(C)C)cc1OC (centres undefined) | 70% |  |  |  |  | 
2 | COc1cc(CCC(=O)O[C@H]2CC[C@H](N(C)[C@H]3CC[C@H](OC(=O)c4cc(OC)c(OC)c(OC)c4)CC3)CC2)cc(OC)c1OC | 76% | 610 nM |  |  |  | 
3 | COc1cc(CCC(=O)O[C@H]2CC[C@@H](N(C)[C@H]3CC[C@@H](OC(=O)c4cc(OC)c(OC)c(OC)c4)CC3)CC2)cc(OC)c1OC | 76% | 1100 nM |  |  |  | 
4 | COc1cc(C#CC(=O)O[C@H]2CC[C@H](N(C)[C@H]3CC[C@H](OC(=O)c4cc(OC)c(OC)c(OC)c4)CC3)CC2)cc(OC)c1OC | 99% | 70 nM | Non-toxic | Non-toxic | 1.9 | 0.6
5 | COc1cc(C#CC(=O)O[C@H]2CC[C@@H](N(C)[C@H]3CC[C@@H](OC(=O)c4cc(OC)c(OC)c(OC)c4)CC3)CC2)cc(OC)c1OC | 99% | 70 nM | Non-toxic | Non-toxic | 4.5 | 2.3
6 | COc1cc(/C=C/C(=O)O[C@H]2CC[C@H](N(C)[C@H]3CC[C@H](OC(=O)c4cc(OC)c(OC)c(OC)c4)CC3)CC2)cc(OC)c1OC | 81% | 320 nM |  |  | 9.2 | 
7 | COc1cc(/C=C/C(=O)O[C@H]2CC[C@@H](N(C)[C@H]3CC[C@@H](OC(=O)c4cc(OC)c(OC)c(OC)c4)CC3)CC2)cc(OC)c1OC | 80% | 30 nM |  |  | 9.8 | 
8 | COc1cc(/C=C/C(=O)O[C@H]2CC[C@@H](N(C)[C@H]3CC[C@H](OC(=O)c4cc(OC)c(OC)c(OC)c4)CC3)CC2)cc(OC)c1OC | 98% | 12 nM |  |  | 20.3 | 
9 | COc1ccc(C(C#N)(CCC(=O)O[C@H]2CC[C@H](N(C)[C@H]3CC[C@H](OC(=O)/C=C/c4cc(OC)c(OC)c(OC)c4)CC3)CC2)C(C)C)cc1OC (some centres undefined) | 99% | 140 nM |  |  |  | 
10 | COc1ccc(C(C#N)(CCC(=O)O[C@H]2CC[C@@H](N(C)[C@H]3CC[C@@H](OC(=O)/C=C/c4cc(OC)c(OC)c(OC)c4)CC3)CC2)C(C)C)cc1OC (some centres undefined) | 99% | 150 nM |  |  |  | 
11 | COc1cc(/C=C/C(=O)O[C@H]2CC[C@H](N(C)[C@H]3CC[C@H](OC(=O)C4c5ccccc5-c5ccccc54)CC3)CC2)cc(OC)c1OC | 94% | 75 nM | Non-toxic | Non-toxic | 2.9 | 2
12 | COc1cc(/C=C/C(=O)O[C@H]2CC[C@@H](N(C)[C@H]3CC[C@@H](OC(=O)C4c5ccccc5-c5ccccc54)CC3)CC2)cc(OC)c1OC | 90% | 180 nM |  |  |  | 
13 | COc1ccc(C(C(=O)O[C@H]2CC[C@H](N(C)[C@H]3CC[C@H](OC(=O)C#Cc4cc(OC)c(OC)c(OC)c4)CC3)CC2)c2ccc(OC)cc2)cc1 | 74% | 140 nM |  |  |  | 
14 | COc1cc(C#CC(=O)O[C@H]2CC[C@H](N(C)[C@H]3CC[C@H](OC(=O)C4c5ccccc5-c5ccccc54)CC3)CC2)cc(OC)c1OC | 77% | 500 nM |  |  |  | 
15 | COc1cc(C#CC(=O)O[C@H]2CC[C@@H](N(C)[C@H]3CC[C@@H](OC(=O)C4c5ccccc5-c5ccccc54)CC3)CC2)cc(OC)c1OC | 89% | 50 nM |  |  |  | 
16 | COc1cc(/C=C/C(=O)O[C@H]2CC[C@H](N(C)[C@H]3CC[C@@H](OC(=O)c4cc(OC)c(OC)c(OC)c4)CC3)CC2)cc(OC)c1OC (mixture of isomers) | 85% | 92 nM |  |  | 7.7 | 
17 | COc1cc(CCC(=O)O[C@H]2CC[C@H](N(C)[C@H]3CC[C@@H](OC(=O)c4cc(OC)c(OC)c(OC)c4)CC3)CC2)cc(OC)c1OC (mixture of isomers) | 75% | 630 nM |  |  |  | 
18 | COc1cc(CCC(=O)O[C@H]2CC[C@@H](N(C)[C@H]3CC[C@H](OC(=O)c4cc(OC)c(OC)c(OC)c4)CC3)CC2)cc(OC)c1OC (mixture of isomers) | 77% | 350 nM |  |  |  | 
19 | COc1cc(C#CC(=O)O[C@H]2CC[C@H](N(C)[C@H]3CC[C@@H](OC(=O)c4cc(OC)c(OC)c(OC)c4)CC3)CC2)cc(OC)c1OC (mixture of isomers) | 98% | 80 nM | Non-toxic | Non-toxic | 1.5 | 1.6
20 | COc1cc(C#CC(=O)O[C@H]2CC[C@@H](N(C)[C@H]3CC[C@H](OC(=O)c4cc(OC)c(OC)c(OC)c4)CC3)CC2)cc(OC)c1OC (mixture of isomers) | 99% | 20 nM | Non-toxic | Non-toxic | 8.5 | 2
21 | COc1ccc(C(C#N)(CCC(=O)O[C@H]2CC[C@H](N(C)[C@H]3CC[C@@H](OC(=O)/C=C/c4cc(OC)c(OC)c(OC)c4)CC3)CC2)C(C)C)cc1OC (mixture of isomers) | 88% | 240 nM |  |  |  | 
22 | COc1ccc(C(C#N)(CCC(=O)O[C@H]2CC[C@@H](N(C)[C@H]3CC[C@H](OC(=O)/C=C/c4cc(OC)c(OC)c(OC)c4)CC3)CC2)C(C)C)cc1OC (mixture of isomers) | 89% | 80 nM | Non-toxic | Non-toxic | 10.7 | 3
23 | COc1cc(/C=C/C(=O)O[C@H]2CC[C@@H](N(C)[C@H]3CC[C@H](OC(=O)C4c5ccccc5-c5ccccc54)CC3)CC2)cc(OC)c1OC (mixture of isomers) | 81% | 80 nM | Non-toxic | Non-toxic | 5 | 2.3
24 | COc1cc(/C=C/C(=O)O[C@H]2CC[C@H](N(C)[C@H]3CC[C@@H](OC(=O)C4c5ccccc5-c5ccccc54)CC3)CC2)cc(OC)c1OC (mixture of isomers) | 99% | 150 nM |  |  |  | 
25 | COc1ccc(C(C(=O)O[C@H]2CC[C@H](N(C)[C@H]3CC[C@@H](OC(=O)C#Cc4cc(OC)c(OC)c(OC)c4)CC3)CC2)c2ccc(OC)cc2)cc1 (mixture of isomers) | 76% | 130 nM |  |  |  | 
26 | COc1ccc(C(C(=O)O[C@H]2CC[C@@H](N(C)[C@H]3CC[C@@H](OC(=O)C#Cc4cc(OC)c(OC)c(OC)c4)CC3)CC2)c2ccc(OC)cc2)cc1 (mixture of isomers) | 94% | 120 nM |  |  |  | 
27 | COc1ccc(C(C(=O)O[C@H]2CC[C@@H](N(C)[C@H]3CC[C@H](OC(=O)C#Cc4cc(OC)c(OC)c(OC)c4)CC3)CC2)c2ccc(OC)cc2)cc1 (mixture of isomers) | 99% | 20 nM |  |  |  | 
28 | COc1cc(C#CC(=O)O[C@H]2CC[C@@H](N(C)[C@H]3CC[C@H](OC(=O)C4c5ccccc5-c5ccccc54)CC3)CC2)cc(OC)c1OC (mixture of isomers) | 96% | 120 nM |  |  |  | 
29 | COc1cc(C#CC(=O)O[C@H]2CC[C@H](N(C)[C@H]3CC[C@@H](OC(=O)C4c5ccccc5-c5ccccc54)CC3)CC2)cc(OC)c1OC (mixture of isomers) | 91% | 290 nM |  |  |  | 
